The whole screen tested about 120,000 compounds, of which about 20 (0.02%) were called active.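 The calls were made as follows: active = inhibition above 30.3% in the primary screen of four-compound pools, then above 30% when the compound was retested; inconclusive = passed the primary limit but could not be retested; inactive = the rest.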 What follows is part of a selection rich in actives, with near analogues and random picks from the rest.
Assay: clotrimazole potentiators killing C. albicans biofilm, primary screen, 4-compound mixtures (AID 1242);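 also: compounds exposed to preformed 24 h biofilms for 48 h; 0% = untreated biofilm control and 100% = clotrimazole plus chlorhexidine kill blank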
Settings: C. albicans biofilm persisters + clotrimazole, fluorescence viability, primary screen in compound mixtures, stronger effect = higher value
In short: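 Test system: C. albicans CAF4-2 wild-type biofilms; buffer or medium: RPMI/MOPS medium, pH 7.0; schedule: 24 h biofilm formation, then 48 h compound exposure, 37 °C; detection: Alamar Blue fluorescence; measure: percent inhibition of biofilm viability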

[1] = measured here: individual compound retest, at 61 µM

For `CCc1ccc(Nc2nnc(SCC(=O)c3ccc4c(c3)NC(=O)CO4)s2)cc1`, the inhibition (at 7.6 µM unless noted) was 10.2% (inactive).

For `COc1ccc(C(=O)OCC(=O)NCC2CCCO2)cc1[N+](=O)[O-]` (centres undefined), the inhibition (at 7.6 µM unless noted) was 12.1% (inactive).

With `CN(c1ccccc1)S(=O)(=O)c1cc(C(=O)OCC(=O)N2CCN(C(=O)c3ccco3)CC2)ccc1Cl` the inhibition (at 7.6 µM unless noted) was 13.3% (inactive).

With `COc1cc2c(cc1OC)CC1(CCCCC1)N=C2` the inhibition (at 7.6 µM unless noted) was 4.41% (inactive).

In the case of `Cc1ccc(C2CC(c3cccc(NS(C)(=O)=O)c3)=NN2S(C)(=O)=O)cc1` (centres undefined), the inhibition (at 7.6 µM unless noted) is reported as 16% (inactive).

In the case of `COCCC(=O)Nc1ccc2c(c1)CN(C(=O)CCOC)CC2`, the inhibition (at 7.6 µM unless noted) is reported as 18% (inactive).

With `CC(C)(C)c1cc(NC(=O)NN2CCOCC2)nn1-c1c(Cl)cc(Cl)cc1Cl` the inhibition (at 7.6 µM unless noted) was 5.67% (inactive).

For `C=CCOCCN(C)C1=NS(=O)(=O)c2ccccc21`, the inhibition (at 7.6 µM unless noted) was 3.65% (inactive).

With `CN(C)S(=O)(=O)c1cccc(NC(=O)COC(=O)c2cc(=O)[nH]c(=O)[nH]2)c1` the inhibition (at 7.6 µM unless noted) was 26.1% (inactive).

In the case of `CCOCCCN(C(=O)Cn1nnc(-c2ccc(OC)c(OC)c2)n1)C(CC)C(=O)NC1CCCC1` (centres undefined), the inhibition (at 7.6 µM unless noted) is reported as 18.7% (inactive).

In the case of `Cc1cccc(N2CCN(c3ccc(C(N)=O)cc3[N+](=O)[O-])CC2)c1C`, the inhibition (at 7.6 µM unless noted) is reported as 16.6% (inactive).

With `CCOC(=O)C1CCN(CCC(=O)Nc2cccc(C)c2)CC1` the inhibition (at 7.6 µM unless noted) was 9.47% (inactive).

In the case of `OCCC1CN(Cc2cccc(OC3CCCC3)c2)CCN1Cc1ccsc1` (centres undefined), the inhibition (at 7.6 µM unless noted) is reported as 13.6% (inactive).

With `CN(C)N(C)C(=O)C(O)(c1ccccc1)c1ccccc1` the inhibition (at 7.6 µM unless noted) was 8.15% (inactive).

In the case of `CCOc1ccc(NS(=O)(=O)c2ccc(C)c(C(N)=O)c2)cc1`, the inhibition (at 7.6 µM unless noted) is reported as 13.4% (inactive).

For `CCC(C)(C)NC(=O)/C=C/c1cc(OC)c(OC)c(S(=O)(=O)N2CCc3ccccc32)c1`, the inhibition (at 7.6 µM unless noted) was 12.1% (inactive).

For `Cc1ccc(S(=O)(=O)/N=C(/Nc2ccc3[nH]c(=O)[nH]c3c2)c2ccccc2)cc1`, the inhibition (at 7.6 µM unless noted) was 25.2% (inactive).

In the case of `CCCCN(CC)CCNC(=O)CCNC(=O)Cn1ccc2ccccc2c1=O`, the inhibition (at 7.6 µM unless noted) is reported as 8.03% (inactive).

For `CN(CC(O)COc1ccc(S(=O)(=O)N2CCOCC2)cc1Cl)C1CCCCC1` (centres undefined), the inhibition (at 7.6 µM unless noted) was 28.8% (inactive).

In the case of `Nc1nc(NCC2CCCO2)nc(Nc2ccccc2F)c1[N+](=O)[O-]` (centres undefined), the inhibition (at 7.6 µM unless noted) is reported as 13.6% (inactive).

With `Cn1nc(C(C)(C)C)c([N+](=O)[O-])c1C(N)=O` the inhibition (at 7.6 µM) was 56.6% (inactive) and the inhibition [1] was -53.4%.

For `O=C1N(c2ccccc2)C(=Nc2ccccc2)SC12CC2`, the inhibition (at 7.6 µM unless noted) was 16.8% (inactive).

For `CCN(CC)CCN(C(=O)c1ccc(N2C(=O)CCC2=O)cc1)c1nc2cc3c(cc2s1)OCO3`, the inhibition (at 7.6 µM unless noted) was 4.15% (inactive).

In the case of `CCC(=O)NC(=S)Nc1ccc(NC(=O)c2ccco2)c(Cl)c1`, the inhibition (at 7.6 µM unless noted) is reported as 2.96% (inactive).

For `O=C(c1cccc([N+](=O)[O-])c1)N1CCN(C(=O)c2ccco2)CC1`, the inhibition (at 7.6 µM unless noted) was 0.32% (inactive).

With `COC(=O)c1cccc(NS(C)(=O)=O)c1` the inhibition (at 7.6 µM unless noted) was 13.2% (inactive).

With `Cn1ccc(NC(=O)Nc2ccc(Cl)cc2)n1` the inhibition (at 7.6 µM unless noted) was 16.2% (inactive).

In the case of `Cc1ccc(O)c(NC(=S)NC(=O)COc2ccc(Br)cc2)c1`, the inhibition (at 7.6 µM unless noted) is reported as 9.22% (inactive).

For `CCN(CC)C(=O)C(=O)Nc1cccc(Br)c1`, the inhibition (at 7.6 µM unless noted) was 10% (inactive).

In the case of `COc1ccccc1CNC(=O)CNC(=O)c1cn(-c2ccccc2OC)c(=O)c2ccccc12`, the inhibition (at 7.6 µM unless noted) is reported as 24.6% (inactive).

For `OCCC1CN(Cc2ccc(Oc3ncccn3)cc2)CCN1CCc1ccccc1` (centres undefined), the inhibition (at 7.6 µM unless noted) was 23.9% (inactive).

In the case of `CC(NCc1nc2ccccc2n1C)C12CC3CC(CC(C3)C1)C2` (centres undefined), the inhibition (at 7.6 µM) is reported as 63.4% (inactive) and the inhibition [1] is reported as 0.64%.

With `O=C(NC(=S)Nc1ccc(S(=O)(=O)Nc2ncccn2)cc1)c1cccc(Br)c1` the inhibition (at 7.6 µM unless noted) was 20.2% (inactive).

In the case of `Nc1c(N(CCO)C(=O)C2CCCCC2)c(=O)[nH]c(=O)n1Cc1ccccc1`, the inhibition (at 7.6 µM unless noted) is reported as 4.09% (inactive).

With `Cc1cc(C)c(C)c(S(=O)(=O)N[C@@H](C)C(=O)OC(C)C(=O)NC(N)=O)c1C` (some centres undefined) the inhibition (at 7.6 µM unless noted) was 14.7% (inactive).

With `Cc1ccc(S(=O)(=O)/N=C(\N)c2ccc(F)cc2)cc1` the inhibition (at 7.6 µM unless noted) was 3.79% (inactive).

For `O=C(OCc1ccc([N+](=O)[O-])cc1)c1ccccn1`, the inhibition (at 7.6 µM unless noted) was 15% (inactive).

In the case of `Cc1cc(C)n(-c2ccc(C(=O)O)cc2[N+](=O)[O-])n1`, the inhibition (at 7.6 µM unless noted) is reported as 2.45% (inactive).

In the case of `COc1cc(N/C=C2\CC(=O)NC(C)=C2C#N)cc(OC)c1OC`, the inhibition (at 7.6 µM unless noted) is reported as 14.1% (inactive).

For `O=C(Nc1ccc(F)cc1)N1CCCC(c2nc3c(nnn3Cc3ccccc3Cl)c(=O)[nH]2)C1` (centres undefined), the inhibition (at 7.6 µM unless noted) was 11.9% (inactive).

With `NC(=O)Cc1nc2scc(-c3ccc(Cl)cc3)c2c(=O)[nH]1` the inhibition (at 7.6 µM unless noted) was 4.85% (inactive).

With `CC(=O)Nc1ccc(OCC(=O)NCc2ccc(C)cc2)cc1` the inhibition (at 7.6 µM unless noted) was 10.5% (inactive).

For `COc1ccc(C2NC(=S)NC3=C2CCc2ccccc23)cc1OC` (centres undefined), the inhibition (at 7.6 µM unless noted) was 18.9% (inactive).

For `COc1ccc(Cl)cc1CSc1ncn[nH]1`, the inhibition (at 7.6 µM unless noted) was 13.5% (inactive).

In the case of `COc1cccc(-n2c(=S)sc3c(=O)n(-c4ccccc4OC)c(SCC4OCCO4)nc32)c1`, the inhibition (at 7.6 µM unless noted) is reported as 28.1% (inactive).

For `OC1CCCN(c2ncnc3c2nnn3Cc2c(F)cccc2Cl)C1` (centres undefined), the inhibition (at 7.6 µM unless noted) was 19.6% (inactive).

With `Cc1cnc(C(=O)OCC(=O)N2CCc3ccccc32)cn1` the inhibition (at 7.6 µM unless noted) was -4.77% (inactive).

In the case of `COCCn1c(C)cc(C(=O)CSc2nc3ccccc3c(=O)n2C(C)COC)c1C` (centres undefined), the inhibition (at 7.6 µM unless noted) is reported as 8.22% (inactive).

For `Cc1nc(CNS(=O)(=O)c2cc([N+](=O)[O-])ccc2C)cs1`, the inhibition (at 7.6 µM unless noted) was 22.4% (inactive).

With `CCCCCCCC(=O)OC(CN1CCCCCC1)CN1CCCC1=O` (centres undefined) the inhibition (at 7.6 µM unless noted) was 0.73% (inactive).

In the case of `COc1ccccc1N1CCN(C(=O)CSc2ncnc3c2cnn3-c2ccc(C)c(C)c2)CC1`, the inhibition (at 7.6 µM unless noted) is reported as 19.7% (inactive).

For `CCOc1cc(C2C(C(=O)OC(C)C)=C(C)NC3=C2C(=O)CCC3)cc([N+](=O)[O-])c1O` (centres undefined), the inhibition (at 7.6 µM unless noted) was 16.6% (inactive).

Source: PubChem BioAssay AID1242 (PCMD, 2008)
